{"data": "Measurements pooled from the literature", "target": "Mitogen-activated protein kinase 13 (MAPK13, Homo sapiens, UniProt O15264)", "Sequence (O15264 1-365, as in one of the studies)": "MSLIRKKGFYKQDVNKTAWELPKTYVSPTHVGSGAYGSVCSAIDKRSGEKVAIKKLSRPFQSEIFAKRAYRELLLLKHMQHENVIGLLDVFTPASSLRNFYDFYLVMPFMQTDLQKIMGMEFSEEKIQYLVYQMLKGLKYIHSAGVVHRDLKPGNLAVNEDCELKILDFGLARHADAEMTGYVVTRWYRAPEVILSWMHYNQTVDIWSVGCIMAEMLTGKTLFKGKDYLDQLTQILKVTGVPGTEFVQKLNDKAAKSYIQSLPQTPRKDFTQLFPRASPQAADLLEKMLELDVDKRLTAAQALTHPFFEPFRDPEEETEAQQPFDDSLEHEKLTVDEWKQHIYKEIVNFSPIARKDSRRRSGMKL"}
{"Compound": "CC1CCCN1c1nccc(-c2cnn3ncccc23)n1 (stereo not shown)", "read-out": "binding", "tested at": "1 µM", "remaining binding [%]": 100}
{"Compound": "O=C(NCCCN1CCOCC1)c1ccc(Nc2nccc(-c3cc4ccccc4s3)n2)cc1", "read-out": "binding", "technique": "competition with immobilised ligand", "tested at": "1 µM", "remaining binding [%]": 100}
{"Compound": "Nc1ncc2c(n1)-c1c([nH]c3ccc(C#CC4CC4)cc13)CCCC2", "read-out": "binding", "technique": "competition with immobilised ligand", "tested at": "1 µM", "remaining binding [%]": 100}
{"Compound": "O=C(c1ccc(Nc2nccc(-c3cc4ccccc4s3)n2)cc1)N1CCC(N2CCCC2)CC1", "read-out": "binding", "technique": "competition with immobilised ligand", "tested at": "1 µM", "remaining binding [%]": 100}
{"Compound": "Cc1c[nH]c2nccc(Oc3c(F)cc(Nc4cc(Cl)nc(N)n4)cc3F)c12", "read-out": "cell-free assay", "technique": "competition with immobilised ligand", "tested at": "0.1 µM", "remaining binding [%]": 89}
{"Compound": "C[C@@H]1CCN(c2nccc(-c3cnn4ncccc34)n2)C1", "read-out": "binding", "tested at": "1 µM", "remaining binding [%]": 93}
{"Compound": "COc1ccc2c(c1)O[C@H](c1ccc(OC)c(OC)c1)C[C@@H]2NC(=O)C1(c2ccc3c(c2)OC(F)(F)O3)CC1", "read-out": "cell-free assay", "technique": "competition with immobilised ligand", "tested at": "1 µM", "remaining binding [%]": 100}
{"Compound": "F[C@@H]1CCN(c2nccc(-c3cnn4ncccc34)n2)C1", "read-out": "binding", "tested at": "1 µM", "remaining binding [%]": 67}
{"Compound": "COc1cnc(Nc2cccc(S(N)(=O)=O)c2)nc1N1CCN(c2ccccc2)CC1", "read-out": "binding", "technique": "competition with immobilised ligand", "tested at": "1 µM", "remaining binding [%]": 100}
{"Compound": "CS(=O)(=O)N1CCCC(NC(=O)[C@H](CCC2CCCCC2)NC(=O)c2ccc(CNC(=O)c3cnc4ccccn34)cc2)C1 (stereo partly shown)", "read-out": "cell-free assay", "technique": "competition with immobilised ligand", "tested at": "0.1 µM", "remaining binding [%]": 100}
{"Compound": "O=C(Nc1c[nH]nc1C(=O)NC1CCNCC1)c1cc(F)cc(F)c1", "read-out": "binding", "technique": "competition with immobilised ligand", "tested at": "1 µM", "remaining binding [%]": 92}
{"Compound": "CN([C@@H]1CCc2c(CC(=O)O)c3cc(S(C)(=O)=O)ccc3n2C1)S(=O)(=O)c1ccc(F)cc1", "read-out": "cell-free assay", "technique": "competition with immobilised ligand", "tested at": "1 µM", "remaining binding [%]": 68}
{"Compound": "c1cncc(-c2cccc(Nc3nccc(NC4CCCCC4)n3)c2)c1", "read-out": "binding", "technique": "competition with immobilised ligand", "tested at": "10 µM", "remaining binding [%]": 86}
{"Compound": "O=C(c1ccc(Nc2ncc(Cl)c(-c3ccc(Cl)s3)n2)cc1)N1CCC(N2CCCC2)CC1", "read-out": "binding", "technique": "competition with immobilised ligand", "tested at": "1 µM", "remaining binding [%]": 100}
{"Compound": "CN(C)c1nccc(-c2cnn3ncccc23)n1", "read-out": "binding", "tested at": "1 µM", "remaining binding [%]": 100}
{"Compound": "C[C@@]1(Cc2ccc(C#N)cc2)C(=O)N(c2cc(Cl)cc(Cl)c2)c2ncc(C(=O)NC3(c4nc(C5CCC5)no4)CC3)n21", "read-out": "cell-free assay", "technique": "competition with immobilised ligand", "tested at": "1 µM", "remaining binding [%]": 100}
{"Compound": "N[C@H]1CCN(c2nccc(-c3cnn4ncccc34)n2)C1", "read-out": "binding", "tested at": "1 µM", "remaining binding [%]": 84}
{"Compound": "CS(=O)(=O)NCC[C@H](NC(=O)c1cncc2c1cnn2-c1ccc(F)cc1)c1ccnc(S(C)(=O)=O)c1", "read-out": "cell-free assay", "technique": "competition with immobilised ligand", "tested at": "1 µM", "remaining binding [%]": 100}
{"Compound": "CN(c1nccc(-c2cnn3ncccc23)n1)C1CC1", "read-out": "binding", "tested at": "1 µM", "remaining binding [%]": 100}
{"Compound": "COc1ncc2cc3ccccc3nc2c1C#N", "read-out": "cell-free assay", "technique": "competition with immobilised ligand", "tested at": "5 µM", "remaining binding [%]": 79}
{"Compound": "O=C(Nc1cnc(Oc2ccc(F)cc2)nc1)N1CCc2ncccc2[C@@H]1c1ccc(F)cc1", "read-out": "cell-free assay", "technique": "competition with immobilised ligand", "tested at": "1 µM", "remaining binding [%]": 100}
{"Compound": "CN(C)c1ncc(F)c(-c2cnn3ncccc23)n1", "read-out": "binding", "tested at": "1 µM", "remaining binding [%]": 96}
